The nature of assay [1]: Fold selectivity against alpha 1A adrenergic receptor over alpha 2A, 2B and 2C adrenergic receptors. In short, it runs like this: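 Ki ratio derived from radioligand displacement at recombinant human adrenoceptors: α1a with [³H]prazosin, and α2a, α2b and α2c with [³H]rauwolscine, on membranes from cultured cells.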
Assay [2] deals with T1, Alpha-1D adrenergic receptor (Homo sapiens, UniProt P25100).
T1 sequence (P25100 whole entry): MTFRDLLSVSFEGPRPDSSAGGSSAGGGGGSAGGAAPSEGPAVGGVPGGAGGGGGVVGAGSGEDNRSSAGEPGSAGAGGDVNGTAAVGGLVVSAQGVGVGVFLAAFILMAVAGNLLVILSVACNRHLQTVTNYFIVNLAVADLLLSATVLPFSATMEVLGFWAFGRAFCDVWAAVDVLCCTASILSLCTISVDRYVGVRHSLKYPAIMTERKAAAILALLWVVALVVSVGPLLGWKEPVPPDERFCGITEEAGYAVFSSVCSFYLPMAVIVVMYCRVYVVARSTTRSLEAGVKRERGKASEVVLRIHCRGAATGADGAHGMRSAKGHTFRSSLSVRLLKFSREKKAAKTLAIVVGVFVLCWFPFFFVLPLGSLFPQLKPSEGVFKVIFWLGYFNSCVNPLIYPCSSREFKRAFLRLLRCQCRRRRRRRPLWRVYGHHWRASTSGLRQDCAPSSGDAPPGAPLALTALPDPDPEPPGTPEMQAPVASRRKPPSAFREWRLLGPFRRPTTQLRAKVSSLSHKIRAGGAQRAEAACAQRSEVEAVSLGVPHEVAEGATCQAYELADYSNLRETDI
Description: In vitro binding affinity against Alpha-1D adrenergic receptor at recombinant human receptor. Conditions: in the assay text read “at recombinant human receptor” for “of human liver microsomes”. Put shortly:
(§1)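 Radioligand displacement on membranes from cultured cells expressing recombinant human α1a, α1b or α1d adrenoceptors, using [³H]prazosin as radioligand; Ki values reported.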

The target in assay [3] is T2, Alpha-1B adrenergic receptor (Homo sapiens, UniProt P35368).
T2 sequence (P35368 whole entry): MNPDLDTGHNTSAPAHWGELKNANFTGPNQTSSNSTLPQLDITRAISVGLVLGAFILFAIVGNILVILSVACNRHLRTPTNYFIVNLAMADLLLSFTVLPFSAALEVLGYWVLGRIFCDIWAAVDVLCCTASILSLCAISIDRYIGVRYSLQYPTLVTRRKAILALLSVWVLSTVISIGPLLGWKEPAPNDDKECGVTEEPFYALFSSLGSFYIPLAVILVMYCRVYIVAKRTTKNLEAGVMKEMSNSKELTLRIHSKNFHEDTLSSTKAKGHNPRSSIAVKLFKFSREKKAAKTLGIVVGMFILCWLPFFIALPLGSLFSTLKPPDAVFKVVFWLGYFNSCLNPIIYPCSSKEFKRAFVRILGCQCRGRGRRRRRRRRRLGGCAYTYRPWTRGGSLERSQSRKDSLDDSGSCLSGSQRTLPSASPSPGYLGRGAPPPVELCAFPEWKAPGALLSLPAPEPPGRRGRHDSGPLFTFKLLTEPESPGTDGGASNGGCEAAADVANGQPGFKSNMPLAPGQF
Description: In vitro binding affinity against Alpha-1B adrenergic receptor at recombinant human receptor.

For assay [4], the target named is T3, Alpha-1A adrenergic receptor (Homo sapiens, UniProt P35348).
T3 sequence (P35348 whole entry): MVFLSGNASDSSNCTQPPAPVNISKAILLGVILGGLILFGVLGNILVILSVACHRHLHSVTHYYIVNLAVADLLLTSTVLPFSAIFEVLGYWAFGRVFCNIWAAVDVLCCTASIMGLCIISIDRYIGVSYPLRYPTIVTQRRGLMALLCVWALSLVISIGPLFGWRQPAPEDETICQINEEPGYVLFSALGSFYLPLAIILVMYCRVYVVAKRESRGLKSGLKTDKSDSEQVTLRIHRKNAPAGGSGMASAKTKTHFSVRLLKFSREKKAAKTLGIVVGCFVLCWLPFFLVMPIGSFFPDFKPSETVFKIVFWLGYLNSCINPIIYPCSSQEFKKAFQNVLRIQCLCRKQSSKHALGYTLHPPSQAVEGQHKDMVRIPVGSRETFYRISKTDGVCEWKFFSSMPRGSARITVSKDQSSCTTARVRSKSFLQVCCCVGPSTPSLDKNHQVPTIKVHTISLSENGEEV
The assay is described as follows: In vitro binding affinity against Alpha-1A adrenergic receptor […]. Put shortly: as §1

“And” between values parts separate entries of the source, which are not always exact repeats. Identical values can stand only once.

A word on the Ki: it is the equilibrium dissociation constant of an inhibitor or competing ligand from its target. `COCC1=C(C(=O)OC)C(c2ccc(F)c(F)c2)N(C(=O)NCCCN2CCN(c3ccccc3C(N)=O)CC2)C(=O)N1` (stereo not given) returned a Fold selectivity in assay [1] of more than 4500. Further, the Ki in assay [2] turned out to be 140 nM; in assay [3], 100 nM; in assay [4] it was 0.1 nM.

In the case of `COC(=O)C1=C(C)NC(=O)N(C(=O)NCCCN2CCN(c3ccccc3[N+](=O)[O-])CC2)C1c1ccc(F)c(F)c1` (stereo not given), the Fold selectivity in assay [1] was more than 23000. The Ki turned out to be 32 nM in assay [2], 23 nM in assay [3] and 0.01 nM in assay [4].

Compound `CCOc1ccccc1N1CCN(CCCNC(=O)N2C(=O)NC(C)=C(C(=O)OC)C2c2ccc(F)c(F)c2)CC1` (stereo not given) had a Fold selectivity in assay [1] of more than 210. The figures for the Ki in assay [2], in assay [3] and in assay [4] were 14 nM, 8.8 nM and 0.1 nM, respectively.

Compound `COC(=O)C1=C(C)NC(=O)N(C(=O)NCCCN2CCN(c3ccc(OC)cc3C)CC2)C1c1ccc(F)c(F)c1` (stereo not given) registered a Fold selectivity in assay [1] of more than 20. In addition, the Ki is 610 nM in assay [2], 510 nM in assay [3] and 16 nM in assay [4].

Consider `COC(=O)C1=C(C)NC(=O)N(C(=O)NCCCN2CCN(c3ccc(Cl)cc3)CC2)C1c1ccc(F)c(F)c1` (stereo not given), for which the Fold selectivity in assay [1] is more than 65. For the same compound, the Ki in assay [2] was 52 nM; in assay [3], 17 nM; in assay [4], 0.8 nM.

Consider `COC(=O)C1=C(C)NC(=O)N(C(=O)NCCCN2CCN(c3ccccc3C(=O)OC)CC2)C1c1ccc(F)c(F)c1` (stereo not given), for which the Fold selectivity in assay [1] is more than 85. In addition, the Ki in assay [2] is 30 nM; in assay [3] it was 25 nM; in assay [4] it was 0.2 nM.

The compound `COC(=O)C1=C(C)NC(=O)N(C(=O)NCCCN2CCN(c3ccccc3C)CC2)C1c1ccc(F)c(F)c1` (stereo not given) came in with a Fold selectivity in assay [1] of more than 110. Moreover, the Ki in assay [2] stood at 9.8 nM; in assay [3] it was 17 nM; in assay [4], 0.3 nM.

The compound `COC(=O)C1=C(C)NC(=O)N(C(=O)NCCCN2CCN(c3ccc(OC)cc3)CC2)C1c1ccc(F)c(F)c1` (stereo not given) displayed a Fold selectivity in assay [1] of more than 15. Besides, the Ki in assay [2] was determined as 480 nM; in assay [3] it was 410 nM; in assay [4], 14 nM.

In assay [1], `COC(=O)C1=C(C)NC(=O)N(C(=O)NCCCN2CCN(c3ccccc3)CC2)C1c1ccc(F)c(F)c1` (stereo not given) displayed a Fold selectivity of more than 55. Also, the Ki was found to be 21 nM in assay [2], 7.5 nM in assay [3] and 0.2 nM in assay [4].

Consider `COC(=O)C1=C(C)NC(=O)N(C(=O)NCCCN2CCN(c3ccccc3O)CC2)C1c1ccc(F)c(F)c1` (stereo not given), for which, in assay [1], the Fold selectivity is more than 65. The Ki in assay [2] amounted to 31 nM; in assay [3], 16 nM; in assay [4], 0.6 nM.

As to `COC(=O)C1=C(C)NC(=O)N(C(=O)NCCCN2CCN(c3ccccc3[N+](=O)[O-])C[C@H]2C)C1c1ccc(F)c(F)c1` (stereo not given in full), in assay [1], the Fold selectivity is more than 1600. Further, the results for the Ki in assay [2], in assay [3] and in assay [4] were 28 nM, 13 nM and 0.05 nM, respectively.

For the compound `COC(=O)C1=C(C)NC(=O)N(C(=O)NCCCN2CCN(c3ccccc3C(N)=O)CC2)C1c1cc(F)c(F)c(F)c1` (stereo not given), the Fold selectivity in assay [1] is more than 430. In addition, the Ki in assay [2] was 140 nM; in assay [3], 58 nM; in assay [4] it was 0.3 nM.

Consider `COC(=O)C1=C(C)NC(=O)N(C(=O)NCCCN2CCN(c3ccccc3OC)CC2)C1c1ccc(F)c(F)c1` (stereo not given), for which the Fold selectivity in assay [1] is more than 360. The figures for the Ki in assay [2], in assay [3] and in assay [4] were 31 nM, 18 nM and 0.1 nM, respectively.

On to `COC(=O)C1=C(C)NC(=O)N(C(=O)NCCCN2CCN(c3cccc(C(F)(F)F)c3)CC2)C1c1ccc(F)c(F)c1` (stereo not given), for which, in assay [1], the Fold selectivity was more than 60. In addition, the Ki in assay [2] is 120 nM; in assay [3], 43 nM; in assay [4], 4.9 nM.

With `CC(=O)C1=C(C)NC(=O)N(C(=O)NCCCN2CCN(c3ccccc3C(N)=O)CC2)C1c1ccc(F)c(F)c1` (stereo not given), in assay [1], the Fold selectivity was more than 70. The Ki amounted to 290 nM in assay [2], 170 nM in assay [3] and 0.7 nM in assay [4].

Compound `COC(=O)C1=C(C)NC(=O)N(C(=O)NCCCN2CCN(c3cccc(Cl)c3)CC2)C1c1ccc(F)c(F)c1` (stereo not given) yielded a Fold selectivity in assay [1] of more than 195. For the same compound, the Ki in assay [2] was 37 nM; in assay [3], 8.4 nM; in assay [4], 0.7 nM.

As to `CC(=O)C1=C(C)NC(=O)N(C(=O)NCCCN2CCN(c3ccccc3C(N)=O)CC2)C1c1cc(F)c(F)c(F)c1` (stereo not given), in assay [1], the Fold selectivity is more than 160. Further, the Ki in assay [2] was 390 nM; in assay [3], 220 nM; in assay [4] it was 0.4 nM.

Consider `COC(=O)C1=C(C)NC(=O)N(C(=O)NCCCN2CCN(c3ccccc3C#N)CC2)C1c1ccc(F)c(F)c1` (stereo not given), for which the Fold selectivity in assay [1] is more than 1300. For the same compound, the Ki is 12 nM and 15 nM in assay [2]; 15 nM in assay [3]; 0.1 nM and 0.08 nM in assay [4].

Turning to `COC(=O)C1=C(C)NC(=O)N(C(=O)NCCCN2CCN(c3ccccc3[N+](=O)[O-])C[C@@H]2C)C1c1ccc(F)c(F)c1` (stereo not given in full), the Fold selectivity in assay [1] is more than 17000. The values for the Ki in assay [2], in assay [3] and in assay [4] were 34 nM, 49 nM and 0.02 nM, respectively.

With `CCC1=C(C(N)=O)C(c2ccc(F)cc2F)N(C(=O)NCCCN2CCN(c3ccccc3C(N)=O)CC2)C(=O)N1` (stereo not given), the Fold selectivity in assay [1] is more than 600. Further, the figures for the Ki in assay [2], in assay [3] and in assay [4] were 1100 nM, 720 nM and 1.3 nM, respectively.

For `CCC1=C(C(=O)OC)C(c2ccc(F)cc2F)N(C(=O)NCCCN2CCN(c3ccccc3C(N)=O)CC2)C(=O)N1` (stereo not given), in assay [1], the Fold selectivity is more than 1900. Further, the Ki in assay [2] came out at 91 nM; in assay [3], 32 nM; in assay [4], 0.1 nM.

For `COC(=O)C1=C(C)NC(=O)N(C(=O)NCCCN2CCN(c3cccc([N+](=O)[O-])c3)CC2)C1c1ccc(F)c(F)c1` (stereo not given), the Fold selectivity in assay [1] was more than 40. Further, the Ki is 340 nM in assay [2], 150 nM in assay [3] and 12 nM in assay [4].

With `COCC1=C(C(=O)OC)C(c2cc(F)c(F)cc2F)N(C(=O)NCCCN2CCN(c3ccccc3C(N)=O)CC2)C(=O)N1` (stereo not given), the Fold selectivity in assay [1] is more than 660. Besides, the figures for the Ki in assay [2], in assay [3] and in assay [4] were 190 nM, 130 nM and 0.1 nM, respectively.

As to `COC(=O)C1=C(C)NC(=O)N(C(=O)NCCCN2CCN(c3ccccc3Cl)CC2)C1c1ccc(F)c(F)c1` (stereo not given), the Fold selectivity in assay [1] is more than 190. Besides, the Ki in assay [2] worked out at 14 nM; in assay [3], 15 nM; in assay [4], 0.2 nM.

`COC(=O)C1=C(C)NC(=O)N(C(=O)NCCCN2CCN(c3ccc(C(C)=O)cc3)CC2)C1c1ccc(F)c(F)c1` (stereo not given) returned a Fold selectivity in assay [1] of more than 2. Besides, the Ki was found to be 1800 nM in assay [2], 1300 nM in assay [3] and 430 nM in assay [4].
